Measured values published in ChEMBL document CHEMBL4765291, “Design, synthesis and biological evaluation of novel 3,4-dihydro-2(1H)-quinolinone derivatives as potential chitin synthase inhibitors and antifungal agents” (Eur J Med Chem, 2020).
In brackets after ≈: the same amount, converted by molar mass.

Assays:
[1] = tested on: Escherichia coli; assay: Antibacterial activity against Escherichia coli JM 109
[2] = tested on: Aspergillus fumigatus; assay: Antifungal activity against Aspergillus fumigatus GIMCC 3.19 incubated for 48 hrs by two-fold broth dilution analysis; assay type: functional
How it was run: (§1)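 Stock solutions in DMSO, diluted to 0.25–512 µg/mL; two-fold serial broth dilution in 96-well plates. Fungi grown on modified Sabouraud chloramphenicol agar (1% peptone, 2% glucose, […]). Incubated 48 h at 37 °C, then MIC (µg/mL) recorded. Fluconazole and polyoxin B as positive controls; each group tested in triplicate.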

[3] = tested on: Aspergillus flavus; assay: Antifungal activity against Aspergillus flavus ATCC 16870 incubated for 48 hrs by two-fold broth dilution analysis; assay type: functional
How it was run: as §1

[4] = tested on: Staphylococcus aureus; assay: Antibacterial activity against Staphylococcus aureus ATCC 25923; assay type: functional
How it was run: (§2)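 Two-fold serial broth dilution in 96-well plates following National Committee standards; compounds tested at different concentrations. Medium: beef extract peptone (1% peptone, 0.3% beef extract, 0.5% NaCl). Incubation 18–24 h. MIC recorded; streptomycin and norfloxacin as control drugs; each group tested in triplicate.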

[5] = tested on: Bacillus subtilis; assay: Antibacterial activity against Bacillus subtilis ATCC 6633; assay type: functional
How it was run: as §2

[6] = tested on: Candida albicans; assay: Antifungal activity against Candida albicans ATCC 76615 incubated for 48 hrs by two-fold broth dilution analysis; assay type: functional
How it was run: as §1

[7] = tested on: Candida tropicalis; assay: Inhibition of Candida tropicalis ATCC 750 chitin synthase at 300 ug/ml using UDP-GlcNAc as substrate relative to control; details: dose 300.0 µg/ml
How it was run: (§3)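 Chitin synthase prepared from C. tropicalis ATCC 750 by low- and high-speed centrifugation. DMSO stocks (10 mg/mL) diluted in 50 mM Tris-HCl pH 7.5; test concentrations 300–9.375 µg/mL. Chitin synthesized in WGA-coated wells, bound with WGA-HRP, washed, developed with TMB/H2O2, stopped with 2 M H2SO4, OD read. Duplicate; polyoxin B positive control.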

[8] = tested on: Staphylococcus aureus; assay: Antibacterial activity against methicillin-resistant Staphylococcus aureus N. 315; assay type: functional
How it was run: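 Two-fold serial broth dilution in 96-well plates per national clinical standard; beef extract peptone medium (1% peptone, 0.3% beef extract, 0.5% NaCl, […]). Compounds from DMSO stock diluted to test concentrations; incubation 18–24 h. MIC recorded; each group tested independently in triplicate.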

[9] = Inhibition of Candida tropicalis ATCC 750 chitin synthase using UDP-GlcNAc as substrate
How it was run: as §3

[10] = tested on: Pseudomonas aeruginosa; assay: Antibacterial activity against Pseudomonas aeruginosa ATCC 9027; assay type: functional
How it was run: as §2

[11] = tested on: Proteus vulgaris; assay: Antibacterial activity against Bacillus proteus ATCC 8427; assay type: functional
How it was run: as §2

[12] = tested on: Candida albicans; assay: Antifungal activity against Candida albicans ATCC 90023 incubated for 48 hrs by two-fold broth dilution analysis; assay type: functional
How it was run: as §1

[13] = tested on: Cryptococcus neoformans; assay: Antifungal activity against Cryptococcus neoformans ATCC 32719 incubated for 48 hrs by two-fold broth dilution analysis; assay type: functional
How it was run: as §1

Row | SMILES | MIC [1] [µg/mL] | MIC [2] [µg/mL] | MIC [3] [µg/mL] | MIC [4] [µg/mL] | MIC [5] [µg/mL] | MIC [6] [µg/mL] | inhibition [7] [%] | MIC [8] [µg/mL] | IC50 [9] [µM] | MIC [10] [µg/mL] | MIC [11] [µg/mL] | MIC [12] [µg/mL] | MIC [13] [µg/mL]
1 | O=C(/C=C/C(=O)NC1Cc2ccccc2NC1=O)Nc1ccccc1[N+](=O)[O-] (stereo not drawn) | 256 (≈ 673 µM) | 8 (≈ 21 µM) | 4 (≈ 10.5 µM) | 128 (≈ 337 µM) | 256 (≈ 673 µM) | 4 (≈ 10.5 µM) | 53.3 | 256 (≈ 673 µM) | 320 | 256 (≈ 673 µM) | 256 (≈ 673 µM) | 2 (≈ 5.26 µM) | 4 (≈ 10.5 µM)
2 | CCn1cc(C(=O)O)c(=O)c2cc(F)c(N3CCNCC3)cc21 [NORFLOXACIN] | 8 (≈ 25.1 µM) | – | – | 2 (≈ 6.26 µM) | 4 (≈ 12.5 µM) | – | – | 4 (≈ 12.5 µM) | – | 8 (≈ 25.1 µM) | 2 (≈ 6.26 µM) | – | –
3 | Cc1cc(C)cc(NC(=O)/C=C/C(=O)NC2Cc3ccccc3NC2=O)c1 (stereo not drawn) | 256 (≈ 704 µM) | 2 (≈ 5.5 µM) | 1 (≈ 2.75 µM) | 128 (≈ 352 µM) | 256 (≈ 704 µM) | 4 (≈ 11 µM) | 71.5 | 512 (≈ 1410 µM) | 190 | 256 (≈ 704 µM) | 512 (≈ 1410 µM) | 2 (≈ 5.5 µM) | 16 (≈ 44 µM)
4 | O=C(/C=C/C(=O)NC1Cc2ccccc2NC1=O)Nc1cccc(Br)c1 (stereo not drawn) | 256 (≈ 618 µM) | 4 (≈ 9.66 µM) | 4 (≈ 9.66 µM) | 128 (≈ 309 µM) | 256 (≈ 618 µM) | 2 (≈ 4.83 µM) | 45.2 | 512 (≈ 1240 µM) | – | 256 (≈ 618 µM) | 256 (≈ 618 µM) | 1 (≈ 2.41 µM) | 32 (≈ 77.2 µM)
5 | O=C(/C=C/C(=O)NC1Cc2ccccc2NC1=O)Nc1cccc2ccccc12 (stereo not drawn) | 512 (≈ 1330 µM) | 4 (≈ 10.4 µM) | 8 (≈ 20.8 µM) | 256 (≈ 664 µM) | 256 (≈ 664 µM) | 2 (≈ 5.19 µM) | 27.8 | 256 (≈ 664 µM) | – | 256 (≈ 664 µM) | 256 (≈ 664 µM) | 2 (≈ 5.19 µM) | 4 (≈ 10.4 µM)
6 | O=C(/C=C/C(=O)NC1Cc2ccccc2NC1=O)Nc1ccccc1 (stereo not drawn) | 512 (≈ 1530 µM) | 4 (≈ 11.9 µM) | 4 (≈ 11.9 µM) | 256 (≈ 763 µM) | 256 (≈ 763 µM) | 4 (≈ 11.9 µM) | 35.7 | 256 (≈ 763 µM) | – | 256 (≈ 763 µM) | 256 (≈ 763 µM) | 2 (≈ 5.96 µM) | 4 (≈ 11.9 µM)
7 | Cc1ccccc1NC(=O)/C=C/C(=O)NC1Cc2ccccc2NC1=O (stereo not drawn) | 256 (≈ 733 µM) | 4 (≈ 11.4 µM) | 4 (≈ 11.4 µM) | 128 (≈ 366 µM) | 512 (≈ 1470 µM) | 1 (≈ 2.86 µM) | 67.3 | 256 (≈ 733 µM) | 380 | 512 (≈ 1470 µM) | 256 (≈ 733 µM) | 2 (≈ 5.72 µM) | 16 (≈ 45.8 µM)
8 | O=C(/C=C/C(=O)NC1Cc2ccccc2NC1=O)Nc1ccccc1Br (stereo not drawn) | 512 (≈ 1240 µM) | 8 (≈ 19.3 µM) | 2 (≈ 4.83 µM) | 128 (≈ 309 µM) | 512 (≈ 1240 µM) | 4 (≈ 9.66 µM) | 39.9 | 256 (≈ 618 µM) | – | 512 (≈ 1240 µM) | 512 (≈ 1240 µM) | 2 (≈ 4.83 µM) | 32 (≈ 77.2 µM)
9 | O=C(/C=C/C(=O)NC1Cc2ccccc2NC1=O)Nc1cccc([N+](=O)[O-])c1 (stereo not drawn) | 128 (≈ 337 µM) | 8 (≈ 21 µM) | 4 (≈ 10.5 µM) | 128 (≈ 337 µM) | 256 (≈ 673 µM) | 4 (≈ 10.5 µM) | 49.3 | 256 (≈ 673 µM) | – | 512 (≈ 1350 µM) | 256 (≈ 673 µM) | 2 (≈ 5.26 µM) | 4 (≈ 10.5 µM)
10 | O=C(/C=C/C(=O)NC1Cc2ccccc2NC1=O)Nc1ccc(F)c(F)c1 (stereo not drawn) | 512 (≈ 1380 µM) | 8 (≈ 21.5 µM) | 8 (≈ 21.5 µM) | 256 (≈ 689 µM) | 512 (≈ 1380 µM) | 4 (≈ 10.8 µM) | 66.5 | 512 (≈ 1380 µM) | 340 | 512 (≈ 1380 µM) | 512 (≈ 1380 µM) | 2 (≈ 5.39 µM) | 16 (≈ 43.1 µM)
11 | O=C(/C=C/C(=O)NC1Cc2ccccc2NC1=O)Nc1ccccc1F (stereo not drawn) | 512 (≈ 1450 µM) | 1 (≈ 2.83 µM) | 8 (≈ 22.6 µM) | 256 (≈ 724 µM) | 256 (≈ 724 µM) | 8 (≈ 22.6 µM) | 48.9 | 512 (≈ 1450 µM) | – | 512 (≈ 1450 µM) | 512 (≈ 1450 µM) | 4 (≈ 11.3 µM) | 16 (≈ 45.3 µM)
12 | O=C(/C=C/C(=O)NC1Cc2ccccc2NC1=O)Nc1ccc(Cl)cc1 (stereo not drawn) | 256 (≈ 692 µM) | 8 (≈ 21.6 µM) | 4 (≈ 10.8 µM) | 128 (≈ 346 µM) | 256 (≈ 692 µM) | 4 (≈ 10.8 µM) | 50.5 | 512 (≈ 1380 µM) | – | 512 (≈ 1380 µM) | 512 (≈ 1380 µM) | 2 (≈ 5.41 µM) | 4 (≈ 10.8 µM)
13 | Cc1ccc(NC(=O)/C=C/C(=O)NC2Cc3ccccc3NC2=O)cc1 (stereo not drawn) | 256 (≈ 733 µM) | 4 (≈ 11.4 µM) | 4 (≈ 11.4 µM) | 128 (≈ 366 µM) | 512 (≈ 1470 µM) | 4 (≈ 11.4 µM) | 58.7 | 256 (≈ 733 µM) | 260 | 512 (≈ 1470 µM) | 256 (≈ 733 µM) | 2 (≈ 5.72 µM) | 16 (≈ 45.8 µM)
14 | OC(Cn1cncn1)(Cn1cncn1)c1ccc(F)cc1F [FLUCONAZOLE] | – | 2 (≈ 6.53 µM) | 2 (≈ 6.53 µM) | – | – | 1 (≈ 3.27 µM) | – | – | – | – | – | 1 (≈ 3.27 µM) | 2 (≈ 6.53 µM)
15 | O=C(/C=C/C(=O)NC1Cc2ccccc2NC1=O)Nc1ccc(Br)cc1 (stereo not drawn) | 512 (≈ 1240 µM) | 4 (≈ 9.66 µM) | 4 (≈ 9.66 µM) | 128 (≈ 309 µM) | 512 (≈ 1240 µM) | 2 (≈ 4.83 µM) | 40.3 | 256 (≈ 618 µM) | – | 512 (≈ 1240 µM) | 512 (≈ 1240 µM) | 2 (≈ 4.83 µM) | 16 (≈ 38.6 µM)
16 | O=C(/C=C/C(=O)NC1Cc2ccccc2NC1=O)Nc1ccc(F)cc1 (stereo not drawn) | 256 (≈ 724 µM) | 4 (≈ 11.3 µM) | 8 (≈ 22.6 µM) | 128 (≈ 362 µM) | 512 (≈ 1450 µM) | 2 (≈ 5.66 µM) | 51.2 | 512 (≈ 1450 µM) | 340 | 256 (≈ 724 µM) | 256 (≈ 724 µM) | 2 (≈ 5.66 µM) | 8 (≈ 22.6 µM)
17 | NC(=O)OC[C@H](O)[C@@H](O)[C@H](N)C(=O)N[C@H](C(=O)O)[C@H]1O[C@@H](n2cc(CO)c(=O)[nH]c2=O)[C@H](O)[C@@H]1O [POLYOXIN B] | – | 2 (≈ 3.94 µM) | 4 (≈ 7.88 µM) | – | – | 2 (≈ 3.94 µM) | 87.5 | – | 90 | – | – | 4 (≈ 7.88 µM) | 4 (≈ 7.88 µM)
18 | O=C(/C=C/C(=O)NC1Cc2ccccc2NC1=O)Nc1ccc([N+](=O)[O-])cc1 (stereo not drawn) | 256 (≈ 673 µM) | 4 (≈ 10.5 µM) | 2 (≈ 5.26 µM) | 128 (≈ 337 µM) | 256 (≈ 673 µM) | 8 (≈ 21 µM) | 65.2 | 256 (≈ 673 µM) | 350 | 512 (≈ 1350 µM) | 256 (≈ 673 µM) | 2 (≈ 5.26 µM) | 8 (≈ 21 µM)
19 | CN[C@@H]1[C@H](O[C@H]2[C@H](O[C@H]3[C@H](O)[C@@H](O)[C@H](N=C(N)N)[C@@H](O)[C@@H]3N=C(N)N)O[C@@H](C)[C@]2(O)C=O)O[C@@H](CO)[C@H](O)[C@H]1O [STREPTOMYCIN] | 32 (≈ 55 µM) | – | – | 32 (≈ 55 µM) | 8 (≈ 13.8 µM) | – | – | 16 (≈ 27.5 µM) | – | 8 (≈ 13.8 µM) | 16 (≈ 27.5 µM) | – | –
20 | O=C(/C=C/C(=O)NC1Cc2ccccc2NC1=O)Nc1ccccc1Cl (stereo not drawn) | 256 (≈ 692 µM) | 8 (≈ 21.6 µM) | 8 (≈ 21.6 µM) | 128 (≈ 346 µM) | 512 (≈ 1380 µM) | 4 (≈ 10.8 µM) | 46.7 | 512 (≈ 1380 µM) | – | 256 (≈ 692 µM) | 512 (≈ 1380 µM) | 2 (≈ 5.41 µM) | 16 (≈ 43.3 µM)
